Data from ChEMBL document CHEMBL1121582, “Structure-activity relationship of diphenylthiourea antivirals” (1980).

Species: Homo sapiens
Test: Antiviral activity was evaluated in vitro against human poliovirus as antiviral affect in agar-diffusion plaque-inhibition test(- => inhibition, diameter < = 5 mm)
Type: functional
Details: not given
Outline: (§1)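 FL cell monolayers were infected with virus (adsorption 60 min at 20 °C) at a dose giving semiconfluent plaques in 24-48 h at 37 °C. Cells were overlaid with 1% agar in Eagle medium with 10% heated calf serum. 0.1 mL of compound, usually a 2-4% solution, went into 6 mm glass cylinders set in the agar. A second overlay held 0.02% neutral red. Plaque-inhibition and cytotoxicity zone diameters (mm) were read using 3-5 cylinders in at least two dishes. Grading: -, ≤5 mm; ±, 6-10; +, 11-20; ++, ≥20.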

SMILES | Antiviral effect
Oc1ccc(/N=C(\S)Nc2ccc(O)cc2)cc1 | Not toxic

Test system: not listed separately
Test: Antiviral activity was evaluated in vitro against human Coxsackie virus as toxicity zone in agar-diffusion plaque-inhibition test
Type: functional
Details: not given
Outline: as §1

SMILES | Toxicity zone [mm]
Oc1cccc(/N=C(\S)Nc2cccc(O)c2)c1 | 33.3
Nc1ccccc1/N=C(\S)Nc1ccccc1N | 34
O=C(Nc1ccccc1)Nc1cccc(O)c1 | 6.5
Nc1cccc(N/C(S)=N/c2ccccc2)c1 | 16.7
Nc1ccccc1/N=C(/S)Nc1ccccc1 | 41

Test system: not listed separately
Test: Antiviral activity was evaluated in vitro against human ECHO virus as toxicity zone in agar-diffusion plaque-inhibition test
Type: functional
Details: not given
Outline: as §1

SMILES | Toxicity zone [mm]
Oc1cccc(/N=C(\S)Nc2cccc(O)c2)c1 | 29
Nc1ccccc1/N=C(\S)Nc1ccccc1N | 43.5
O=C(Nc1ccccc1)Nc1cccc(O)c1 | 6.5
Nc1cccc(N/C(S)=N/c2ccccc2)c1 | 20
Nc1ccccc1/N=C(/S)Nc1ccccc1 | 37

Species: Homo sapiens
Test: Antiviral activity was evaluated in vitro against human Coxsackie virus as antiviral affect in agar-diffusion plaque-inhibition test (+/- => inhibition, diameter 6-10 mm)
Type: functional
Details: not given
Outline: as §1

SMILES | Antiviral effect
Oc1cccc(/N=C(\S)Nc2cccc(O)c2)c1 | +/-
Nc1ccccc1/N=C(\S)Nc1ccccc1N | +/-

Species: Homo sapiens
Test: Antiviral activity was evaluated in vitro against human Coxsackie virus as antiviral affect in agar-diffusion plaque-inhibition test (- => inhibition diameter < = 5 mm)
Type: functional
Details: not given
Outline: (§2)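 FL cell monolayers in 90 mm dishes infected with virus dose giving semiconfluent plaques (adsorption 60 min, 20 °C), then 1% agar overlay in Eagle MM with 10% heated calf serum. Compound, 0.1 mL of usually 2-4% ethanol solution, was placed in 6 mm glass cylinders set in the agar. Concentrations were preliminarily checked as well-tolerated by the cells. Incubation was 24-48 h at 37 °C, followed by a second overlay of 1.5% agar with 0.02% neutral red. Read-out was the diameter of the plaque-inhibition zone and the cytotoxicity zone, using 3-5 cylinders per compound in ≥2 dishes. Scoring: - Δϕ ≤5 mm; ± 6-10; + 11-20; ++ ≥20 mm.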

SMILES | Antiviral effect
Nc1ccc(N/C(S)=N/c2ccccc2)cc1 | Not toxic

Species: Homo sapiens
Test: Antiviral activity was evaluated in vitro against human Coxsackie virus as antiviral affect in agar-diffusion plaque-inhibition test (- => inhibition, diameter < = 5 mm)
Type: functional
Details: not given
Outline: as §2

SMILES | Antiviral effect
O=C(O)c1ccccc1/N=C(/S)Nc1ccccc1 | Not toxic
O=C(O)c1ccc(N/C(S)=N/c2ccccc2)cc1 | Not toxic
O=C(O)c1cccc(N/C(S)=N/c2ccccc2)c1 | Not toxic

Species: Homo sapiens
Test: Antiviral activity was evaluated in vitro against human Coxsackie virus as antiviral affect in agar-diffusion plaque-inhibition test (- =>inhibition, diameter < = 5 mm)
Type: functional
Details: not given
Outline: as §2

SMILES | Antiviral effect
Oc1ccccc1/N=C(/S)Nc1ccccc1 | Not toxic

Species: Homo sapiens
Test: Antiviral activity was evaluated in vitro against human ECHO virus as antiviral affect in agar-diffusion plaque-inhibition test (- => inhibition diameter < = 5 mm)
Type: functional
Details: not given
Outline: as §2

SMILES | Antiviral effect
Nc1ccc(N/C(S)=N/c2ccccc2)cc1 | Not toxic

Test system: not listed separately
Test: Antiviral activity was evaluated in vitro against human ECHO virus as antiviral affect in agar-diffusion plaque-inhibition test (- => inhibition, diameter < = 5 mm)
Type: functional
Details: not given
Outline: as §2

SMILES | Antiviral effect
O=C(O)c1ccc(N/C(S)=N/c2ccccc2)cc1 | Not toxic
Oc1ccccc1/N=C(/S)Nc1ccccc1 | Not toxic
O=C(O)c1cccc(N/C(S)=N/c2ccccc2)c1 | Not toxic
Oc1ccc(N/C(S)=N/c2ccccc2)cc1 | Not toxic

Species: Homo sapiens
Test: Antiviral activity was evaluated in vitro against human ECHO virus as antiviral affect in agar-diffusion plaque-inhibition test(- => inhibition, diameter < = 5 mm)
Type: functional
Details: not given
Outline: as §1

SMILES | Antiviral effect
O=C(Nc1ccccc1)Nc1cccc(O)c1 | Not toxic
Nc1ccccc1/N=C(/S)Nc1ccccc1 | Not toxic

Species: Homo sapiens
Test: Antiviral activity was evaluated in vitro against human poliovirus as antiviral affect in agar-diffusion plaque-inhibition test (+/- => inhibition, diameter = 6-10 mm)
Type: functional
Details: not given
Outline: as §1

SMILES | Antiviral effect
O=C(Nc1ccccc1)Nc1cccc(O)c1 | Not toxic
Oc1ccc(N/C(S)=N/c2ccccc2)cc1 | +/-

Species: Homo sapiens
Test: Antiviral activity was evaluated in vitro against human poliovirus as antiviral affect in agar-diffusion plaque-inhibition test (- => inhibition diameter < = 5 mm)
Type: functional
Details: not given
Outline: as §1

SMILES | Antiviral effect
Nc1ccc(N/C(S)=N/c2ccccc2)cc1 | Not toxic

Test system: not listed separately
Test: Antiviral activity was evaluated in vitro against human poliovirus as antiviral affect in agar-diffusion plaque-inhibition test (- => inhibition, diameter < = 5 mm)
Type: functional
Details: not given
Outline: as §1

SMILES | Antiviral effect
O=C(O)c1ccc(N/C(S)=N/c2ccccc2)cc1 | Not toxic
Oc1ccccc1/N=C(/S)Nc1ccccc1 | Not toxic
CC(=O)Nc1cccc(O)c1 [METACETAMOL] | Not toxic
O=C(O)c1cccc(N/C(S)=N/c2ccccc2)c1 | Not toxic
O=C(Nc1ccccc1)Nc1ccccc1O | Not toxic

Test system: not listed separately
Test: Antiviral activity was evaluated in vitro against human poliovirus as antiviral affect in agar-diffusion plaque-inhibition test - => inhibition diameter < = 5 mm
Type: functional
Details: not given
Outline: as §1

SMILES | Antiviral effect
Nc1cccc(O)c1 [3-AMINOPHENOL] | Not toxic
Nc1cccc(NC(=O)Nc2ccccc2)c1 | Not toxic
Nc1ccccc1NC(=O)Nc1ccccc1 | Not toxic
Nc1ccc(NC(=O)Nc2ccccc2)cc1 | Not toxic
O=C(Nc1ccccc1)Nc1ccc(O)cc1 | Not toxic
NC(N)=S [THIOUREA] | Not toxic
Nc1ccc(/N=C(\S)Nc2ccc(N)cc2)cc1 | Not toxic

Test system: Poliovirus 1
Test: Antiviral activity was evaluated in vitro against human poliovirus as inhibition zone in agar-diffusion plaque-inhibition test
Type: functional
Details: not given
Outline: as §1

SMILES | Inhibition zone [mm]
Nc1cccc(O)c1 [3-AMINOPHENOL] | 0
Oc1cccc(/N=C(\S)Nc2cccc(O)c2)c1 | 26.7
Nc1cccc(NC(=O)Nc2ccccc2)c1 | 0
Nc1ccccc1/N=C(\S)Nc1ccccc1N | 53.7
Nc1ccccc1NC(=O)Nc1ccccc1 | 0
O=C(Nc1ccccc1)Nc1cccc(O)c1 | 13.3
Nc1ccc(N/C(S)=N/c2ccccc2)cc1 | 0
Nc1cccc(N/C(S)=N/c2ccccc2)c1 | 28.3
Nc1ccc(NC(=O)Nc2ccccc2)cc1 | 0
Oc1ccc(/N=C(\S)Nc2ccc(O)cc2)cc1 | 0
Nc1ccccc1/N=C(/S)Nc1ccccc1 | 28
Oc1cccc(N/C(S)=N/c2ccccc2)c1 | 33
O=C(Nc1ccccc1)Nc1ccc(O)cc1 | 0
NC(N)=S [THIOUREA] | 26
O=C(O)c1ccc(N/C(S)=N/c2ccccc2)cc1O | 36.1
CC(=O)Nc1cccc(O)c1 [METACETAMOL] | 0
Nc1ccc(/N=C(\S)Nc2ccc(N)cc2)cc1 | 0
O=C(Nc1ccccc1)Nc1ccccc1O | 36.2

Test system: not listed separately
Test: cells
Type: functional
Details: Homo sapiens

SMILES | inhibition at 100 µM [%]
Oc1cccc(N/C(S)=N/c2ccccc2)c1 | 99.4

Test system: not listed separately
Test: cells
Type: functional
Details: Homo sapiens
Remark: another data set of the same source

SMILES | inhibition at 100 µM [%]
Oc1cccc(/N=C(\S)Nc2cccc(O)c2)c1 | 73.5
O=C(Nc1ccccc1)Nc1cccc(O)c1 | 66.3

Test system: not listed separately
Test: cells
Type: functional
Details: Homo sapiens
Remark: another data set of the same source

SMILES | inhibition at 200 µM [%]
Oc1cccc(/N=C(\S)Nc2cccc(O)c2)c1 | 89
O=C(Nc1ccccc1)Nc1cccc(O)c1 | 96.3
Nc1cccc(N/C(S)=N/c2ccccc2)c1 | 100
Nc1ccccc1/N=C(/S)Nc1ccccc1 | 98.7
Oc1cccc(N/C(S)=N/c2ccccc2)c1 | 99.9
O=C(O)c1ccc(N/C(S)=N/c2ccccc2)cc1O | 99.9

Species: Homo sapiens
Test: Antiviral activity was evaluated in vitro against human ECHO virus as antiviral affect in agar-diffusion plaque-inhibition test (+ => inhibition diameter = 11-20 mm)
Type: functional
Details: not given
Outline: as §1

SMILES | Antiviral effect
Nc1ccccc1/N=C(\S)Nc1ccccc1N | Not toxic

Species: Homo sapiens
Test: Antiviral activity was evaluated in vitro against human ECHO virus as antiviral affect in agar-diffusion plaque-inhibition test (+/- =>inhibition, diameter 6-10 mm)
Type: functional
Details: not given
Outline: as §1

SMILES | Antiviral effect
Oc1cccc(/N=C(\S)Nc2cccc(O)c2)c1 | +/-

Species: Homo sapiens
Test: Antiviral activity was evaluated in vitro against human Coxsackie virus as antiviral affect in agar-diffusion plaque-inhibition test(- => inhibition, diameter < = 5 mm)
Type: functional
Details: not given
Outline: as §1

SMILES | Antiviral effect
O=C(Nc1ccccc1)Nc1cccc(O)c1 | Not toxic
Nc1ccccc1/N=C(/S)Nc1ccccc1 | Not toxic

Test system: Poliovirus 1
Test: Antiviral activity was evaluated in vitro against human poliovirus as toxicity zone in agar-diffusion plaque-inhibition test
Type: functional
Details: not given
Outline: as §1

SMILES | Toxicity zone [mm]
Nc1cccc(O)c1 [3-AMINOPHENOL] | 0
Oc1cccc(/N=C(\S)Nc2cccc(O)c2)c1 | 11.4
Nc1cccc(NC(=O)Nc2ccccc2)c1 | 0
Nc1ccccc1/N=C(\S)Nc1ccccc1N | 39.4
Nc1ccccc1NC(=O)Nc1ccccc1 | 0
O=C(Nc1ccccc1)Nc1cccc(O)c1 | 7.3
Nc1ccc(N/C(S)=N/c2ccccc2)cc1 | 0
Nc1cccc(N/C(S)=N/c2ccccc2)c1 | 18
Nc1ccc(NC(=O)Nc2ccccc2)cc1 | 0
Oc1ccc(/N=C(\S)Nc2ccc(O)cc2)cc1 | 0
Nc1ccccc1/N=C(/S)Nc1ccccc1 | 9
Oc1cccc(N/C(S)=N/c2ccccc2)c1 | 15.8
O=C(Nc1ccccc1)Nc1ccc(O)cc1 | 0
NC(N)=S [THIOUREA] | 22
O=C(O)c1ccc(N/C(S)=N/c2ccccc2)cc1O | 17.9
CC(=O)Nc1cccc(O)c1 [METACETAMOL] | 0
Nc1ccc(/N=C(\S)Nc2ccc(N)cc2)cc1 | 0
O=C(Nc1ccccc1)Nc1ccccc1O | 32
